This is a sample that favours compounds with a hit; in the whole collection about 1.9% have one here.
Rin1 Abl inh – inhibitors of human Rin1-Abl protein interaction; TR-FRET Rin1/Abl binding, biochemical; 360,000 tested, 0.4% active; P00519+Q13671; inhibition, % at 7.35 µM; in the data active = inhibition above about 5%, passing the limit was not always enough
Target sequence (P00519 whole entry, looked up): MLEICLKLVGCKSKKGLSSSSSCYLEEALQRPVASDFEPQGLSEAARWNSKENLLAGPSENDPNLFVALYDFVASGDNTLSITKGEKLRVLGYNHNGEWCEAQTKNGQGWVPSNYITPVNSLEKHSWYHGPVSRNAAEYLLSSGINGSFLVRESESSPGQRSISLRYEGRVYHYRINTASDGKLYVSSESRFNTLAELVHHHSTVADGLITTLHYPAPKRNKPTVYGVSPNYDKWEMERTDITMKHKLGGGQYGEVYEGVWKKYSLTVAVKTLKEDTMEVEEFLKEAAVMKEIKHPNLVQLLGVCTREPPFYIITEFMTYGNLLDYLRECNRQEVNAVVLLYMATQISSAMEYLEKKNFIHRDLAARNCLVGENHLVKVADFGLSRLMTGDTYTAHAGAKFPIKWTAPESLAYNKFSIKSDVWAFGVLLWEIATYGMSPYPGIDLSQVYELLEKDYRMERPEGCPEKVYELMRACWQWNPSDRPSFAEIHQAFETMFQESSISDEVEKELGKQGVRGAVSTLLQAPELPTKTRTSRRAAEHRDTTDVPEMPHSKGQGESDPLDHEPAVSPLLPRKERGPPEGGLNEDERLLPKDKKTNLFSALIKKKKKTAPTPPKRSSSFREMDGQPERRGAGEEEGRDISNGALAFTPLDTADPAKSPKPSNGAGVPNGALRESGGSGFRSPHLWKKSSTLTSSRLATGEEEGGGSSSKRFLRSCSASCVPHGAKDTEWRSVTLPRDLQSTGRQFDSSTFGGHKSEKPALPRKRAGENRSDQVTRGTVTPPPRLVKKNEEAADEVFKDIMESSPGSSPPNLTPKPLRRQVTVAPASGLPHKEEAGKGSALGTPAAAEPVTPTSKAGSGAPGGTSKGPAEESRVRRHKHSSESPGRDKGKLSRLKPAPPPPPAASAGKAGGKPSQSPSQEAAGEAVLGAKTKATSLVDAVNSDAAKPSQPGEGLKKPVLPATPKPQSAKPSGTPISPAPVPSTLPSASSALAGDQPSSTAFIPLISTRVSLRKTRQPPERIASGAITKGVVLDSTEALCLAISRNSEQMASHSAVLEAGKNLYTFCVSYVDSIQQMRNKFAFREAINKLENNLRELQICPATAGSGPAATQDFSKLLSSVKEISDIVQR
Target sequence (Q13671 whole entry, looked up): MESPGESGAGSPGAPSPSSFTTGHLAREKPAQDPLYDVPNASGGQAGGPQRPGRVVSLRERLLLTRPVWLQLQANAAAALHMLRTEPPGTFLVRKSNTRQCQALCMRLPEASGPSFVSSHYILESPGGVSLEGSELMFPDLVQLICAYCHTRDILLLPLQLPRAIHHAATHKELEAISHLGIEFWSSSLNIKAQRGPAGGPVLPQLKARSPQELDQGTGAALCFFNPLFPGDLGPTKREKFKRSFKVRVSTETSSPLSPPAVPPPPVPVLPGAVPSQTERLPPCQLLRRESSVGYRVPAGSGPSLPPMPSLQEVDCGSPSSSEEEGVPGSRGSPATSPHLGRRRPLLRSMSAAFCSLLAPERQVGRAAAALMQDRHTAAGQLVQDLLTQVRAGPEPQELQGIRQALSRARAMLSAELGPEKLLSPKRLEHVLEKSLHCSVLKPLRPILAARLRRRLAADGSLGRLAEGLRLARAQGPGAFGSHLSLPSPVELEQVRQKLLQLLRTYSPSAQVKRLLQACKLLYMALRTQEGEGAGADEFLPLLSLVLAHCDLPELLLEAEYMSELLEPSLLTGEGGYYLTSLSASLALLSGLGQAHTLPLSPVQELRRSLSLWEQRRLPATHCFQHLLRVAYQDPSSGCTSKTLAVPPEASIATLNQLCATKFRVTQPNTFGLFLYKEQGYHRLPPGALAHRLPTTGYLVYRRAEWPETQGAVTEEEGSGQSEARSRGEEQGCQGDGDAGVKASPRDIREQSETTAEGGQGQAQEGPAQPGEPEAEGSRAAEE
XiGFP reactiv – activators of X-chromosome reactivation in mouse fibroblasts; AID 743238; XiGFP mouse fibroblasts, % GFP-positive cells imaging, 3 d; cells co-treated with 5-aza-dC sensitizer; scaled so ellipticine positive control = 100%; activation, % at 7.58 µM; 360,000 tested, 0.055% active;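 active = mean normalized replicate activation at least 10% and every replicate at or above 10%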;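 note: 0% = median of on-plate neutral control wells and 100% = ellipticine 6 µM median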
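Material: XiGFP fibroblasts, SV40-immortalized. Buffer or medium: DMEM plus 5-aza-dC sensitizer. Compound: single concentration per compound, delivered by pin transfer. Times: 3 days compound exposure. Controls: ellipticine 6 µM.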
NadD inh – inhibitors of Staphylococcus aureus NadD | 360,000 tested, 0.78% active | inhibition, % at 20 µM | purified NadD enzyme, colorimetric absorbance read-out; in the data active = inhibition above about 26%
ABHD5 PLIN5 PPI – ABHD5-PLIN5 protein interaction inhibition; Q00G26+Q8WTS1; Split G. princeps luciferase complementation, luminescence, 4 h; inhibition, % at 4 µM; 360,000 tested, 0.78% active;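 active = inhibition above the mean inhibition across every tested compound plus 3 SD, cut at about 22% in these data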;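 note: 0% = DMSO only wells and the 100% control is not disclosed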
Rpn11 block – inhibitors of human proteasome Rpn11 | inhibition, % at 20 µM | AID 588493 | human 26S proteasome, Ub4-pepOG fluorescence polarization; 20S core pre-blocked with epoxomicin | 360,000 tested, 0.59% active;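 active = inhibition at 20 µM, scaled to each plate's controls, above about 33%, limit read from the data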
NadD conf – NadD (S. aureus) inhibition, single concentration confirmation | purified S. aureus NadD, colorimetric enzyme assay | inhibition, % at 20 µM | 2,000 tested, 13% active | shares compounds with NadD inh; in the data active = inhibition mostly above about 42%, no sharp cut-off; inactive = mostly below about 42%
Active calls of the source: *.

Results for O=C(NNc1nc(-c2ccccc2)c2cc(Br)ccc2n1)c1ccc(S(=O)(=O)N2CCCCC2)cc1 ?
Rin1 Abl inh: -2.2; XiGFP reactiv: 0.2; NadD inh: 36.5*; ABHD5 PLIN5 PPI: -3.3; Rpn11 block: 4.8; NadD conf: 25.1

How did O=C(O)c1ccc(-n2c(=O)c3ccccc3c3ccccc3c2=O)cc1 do in these assays?
Rin1 Abl inh: 0.1; XiGFP reactiv: 0.1; NadD inh: 6.3; ABHD5 PLIN5 PPI: 2.5; Rpn11 block: -0.6

How did Cc1cc2cc(C(c3nnnn3Cc3ccco3)N3CCc4ccccc43)c(=O)[nH]c2cc1C (stereo unspecified) do in these assays?
Rin1 Abl inh: 2.1; NadD inh: 32.3*; ABHD5 PLIN5 PPI: 6.0; Rpn11 block: 12.9; NadD conf: 25.5

How did O=C(N/N=C/c1sc(N2CCCCC2)nc1-c1cccs1)C1CC1 do in these assays?
Rin1 Abl inh: -0.5; XiGFP reactiv: 0.0; NadD inh: 0.3; ABHD5 PLIN5 PPI: -0.4; Rpn11 block: 23.0

Results for Cc1ccc(Cn2c(=N)c(C(=O)NCc3ccco3)cc3c(=O)n4ccccc4nc32)cc1 ?
Rin1 Abl inh: -4.7; NadD inh: 43.2*; ABHD5 PLIN5 PPI: 18.5; Rpn11 block: -4.9; NadD conf: 39.0

How did CC(=O)N1[C@H](CO)[C@H](c2ccccc2)C12CN(C(=O)Cc1ccccc1)C2 do in these assays?
XiGFP reactiv: 0.1

Results for N#C/C(=C\c1ccc(-c2ccc([N+](=O)[O-])cc2)o1)C(=O)Nc1nc(-c2cccs2)cs1 ?
Rin1 Abl inh: -0.2; XiGFP reactiv: -0.2; NadD inh: 40.1*; ABHD5 PLIN5 PPI: -0.6; Rpn11 block: 4.9; NadD conf: 3.9

How did COc1cc2c(cc1OC)CN(CC(=O)Nc1cccc([N+](=O)[O-])c1)CC2 do in these assays?
Rin1 Abl inh: -0.9; XiGFP reactiv: 0.1; NadD inh: -1.5; ABHD5 PLIN5 PPI: 4.9; Rpn11 block: -3.4

How did Cn1c2ccccc2c(=O)c2ccc(NCCc3cccs3)cc21 do in these assays?
Rin1 Abl inh: -2.3; XiGFP reactiv: 0.1; NadD inh: 35.7*; ABHD5 PLIN5 PPI: 1.5; Rpn11 block: -77.2; NadD conf: 3.0

What do the screens show for `Cc1ccccc1C(=O)Nc1ccc(N2CCCC2)cc1`?
Rin1 Abl inh: -0.3; XiGFP reactiv: -0.1; NadD inh: 3.1; ABHD5 PLIN5 PPI: -1.1; Rpn11 block: -2.3

What do the screens show for `O=C(Cc1cccc2ccccc12)N/N=C/c1ccc2cccc(O)c2n1`?
Rin1 Abl inh: -1.2; XiGFP reactiv: 0.1; NadD inh: 29.7*; ABHD5 PLIN5 PPI: -4.2; Rpn11 block: 2.2; NadD conf: 37.3

What do the screens show for `Cn1c(SCC(=O)c2ccc(-c3ccccc3)cc2)nnc1-c1ccco1`?
Rin1 Abl inh: -1.1; NadD inh: 32.3*; ABHD5 PLIN5 PPI: 3.1; Rpn11 block: 7.4; NadD conf: 28.6

How did CCOc1cc(/C=N/Nc2nc(Nc3ccccc3)nc(N3CCCCC3)n2)ccc1OCC(=O)O do in these assays?
Rin1 Abl inh: -1.9; XiGFP reactiv: 0.0; NadD inh: 33.2*; ABHD5 PLIN5 PPI: -0.8; Rpn11 block: 2.4; NadD conf: 20.3

Results for O=C(Nc1ccc(Oc2ccc(NC(=O)Nc3ccc([N+](=O)[O-])cc3)cc2)cc1)Nc1ccc([N+](=O)[O-])cc1 ?
Rin1 Abl inh: 0.2; XiGFP reactiv: 0.1; NadD inh: 32.0*; ABHD5 PLIN5 PPI: -1.3; Rpn11 block: -5.8; NadD conf: -3.6

What do the screens show for `Cc1ccc(S(=O)(=O)N[C@H]2CC[C@H](CC(=O)NCCCN(C)C)O[C@@H]2CO)cc1`?
XiGFP reactiv: 0.9

Results for N#C/C(=C\c1ccc(-c2ccccc2[N+](=O)[O-])o1)C(=O)Nc1nc(-c2cccs2)cs1 ?
Rin1 Abl inh: 0.4; XiGFP reactiv: 0.3; NadD inh: 34.0*; ABHD5 PLIN5 PPI: -8.8; Rpn11 block: -31.1; NadD conf: -5.1

How did Cc1cc2nc(-c3ccc(SCC(=O)N4CCc5ccccc54)nc3)[nH]c2cc1C do in these assays?
Rin1 Abl inh: -1.9; NadD inh: 33.0*; ABHD5 PLIN5 PPI: -9.1; Rpn11 block: 20.2; NadD conf: 3.8

What do the screens show for `Cc1ccccc1N(C(=O)Cc1ccsc1)C(C(=O)NC1CCCCC1)c1ccc(F)cc1` (stereo unspecified)?
Rin1 Abl inh: 1.9; NadD inh: 30.6*; ABHD5 PLIN5 PPI: 2.4; Rpn11 block: -0.3; NadD conf: -3.4

Results for COc1ccc2c3c(n(C)c2c1)[C@@H](CO)N(S(C)(=O)=O)CC31CN(C(=O)c2ccccn2)C1 ?
XiGFP reactiv: 0.1

Results for C#CCOCCOCCOCCNc1nc(N2CCN(C(=O)CCCCCCCCCCNC(=O)Cn3cc(C[C@@H](C)O)nn3)CC2)nc(N2CCN(C(=O)CCCCCCCCCCNC(=O)Cn3cc(C[C@@H](C)O)nn3)CC2)n1 ?
Rin1 Abl inh: 8.4; XiGFP reactiv: -0.1; NadD inh: 5.7; ABHD5 PLIN5 PPI: 15.3; Rpn11 block: -6.2

How did NC(=S)N/N=C/c1ccc(-c2cc(Cl)ccc2Cl)o1 do in these assays?
Rin1 Abl inh: 2.6; NadD inh: 42.5*; ABHD5 PLIN5 PPI: -9.1; Rpn11 block: 23.6; NadD conf: 26.5

How did Cc1ccc(S(=O)(=O)Nc2ccc3c(c2)C(=O)N([C@H](C)CO)C[C@@H](C)[C@@H](CN(C)Cc2ccccc2)O3)cc1 do in these assays?
XiGFP reactiv: 0.0

What do the screens show for `C[C@H](NC(=O)C[C@@H]1CC[C@@H](NC(=O)Cc2ccccn2)[C@H](CO)O1)c1ccccc1`?
XiGFP reactiv: 0.0

How did O=C(CN(Cc1ccc(Br)cc1)S(=O)(=O)c1ccccc1)NCc1cccnc1 do in these assays?
Rin1 Abl inh: -0.7; XiGFP reactiv: 0.4; NadD inh: -7.9; ABHD5 PLIN5 PPI: -2.6; Rpn11 block: -4.2

How did C/C=C/c1ccc([C@@H]2[C@@H](CO)N3C(=O)CN(Cc4ccccc4)C[C@@H]23)cc1 do in these assays?
XiGFP reactiv: 0.3

Results for Cc1ccc(C2C(C=Nc3c(C)n(C)n(-c4ccccc4)c3=O)=C(c3ccccc3)Oc3ccccc32)cc1 (stereo unspecified) ?
Rin1 Abl inh: 0.0; NadD inh: 37.8*; ABHD5 PLIN5 PPI: -7.5; Rpn11 block: 0.4; NadD conf: 10.9

What do the screens show for `Cc1cc2nc(-c3cccc(Br)c3)c(Cc3ccsc3)n2c(C)c1Br`?
XiGFP reactiv: 0.3; NadD inh: 41.3*; ABHD5 PLIN5 PPI: -0.4; NadD conf: 18.7

Bioassay records (PubChem BioAssay)
